Experimental data as given in ChEMBL document CHEMBL1124216, “A novel class of potential central nervous system agents. 3-Phenyl-2-(1-piperazinyl)-5H-1-benzazepines” (1988).

How the values were obtained:
Format in all cases: functional
Canis familiaris [1] = experiment: Inhibition of apomorphine induced emesis in dogs when administered perorally; conditions: Canis lupus familiaris, po
Outline: (§1)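 Beagle dogs (10-15 kg), groups of three, given compound po in a gelatin capsule; 2 h later apomorphine hydrochloride 0.3 mg/kg sc. Vomiting counted for 1 h; mean inhibition as percent of control. ED50 is the dose giving 50% inhibition of emesis, by Litchfield-Wilcoxon.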

Mus musculus [2] = experiment: 3,4 -Dihydroxy phenylacetic acid (DOPAC) levels in mouse brain at 50 mg/kg dose.
Outline: (§2)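 Male Std-ddY mice (20-25 g) dosed orally with compound dissolved or suspended in 0.5% aqueous tragacanth. DOPAC measured fluorometrically after purification by column chromatography on Sephadex G-10 and QAE-Sephadex. Brains from five mice per compound pooled for the determination.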

Mus musculus [3] = experiment: Antiexploratory activity (EXPL) of mice determined by an antimex activity meter, 10 mg/kg of dose was administered perorally; conditions: route oral
Outline: (§3)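 Male Std-ddY mice (20-25 g), five per dose, given compound orally in 0.5% aqueous tragacanth. Two hours later each mouse was placed in the activity-meter cage and locomotor activity was counted for 3 min. Suppression is expressed as percent inhibition of control. ED50 (dose giving 50% inhibition) calculated by Litchfield-Wilcoxon.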

Mus musculus [4] = experiment: Concentration of compound that causes ptosis in the mice when administered perorally; conditions: po
Outline: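 Five male Std-ddY mice per group were dosed orally in 0.5% aqueous tragacanth. At 2 h, eyelid closure was scored macroscopically (8 open to 0 fully closed). Group mean scores formed a dose-response curve. ED50 was the dose reducing the mean score to 50%.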

Mus musculus [5] = experiment: Concentration of compound that causes catalepsy in the mice when administered perorally; conditions: po
Outline: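 Male Std-ddY mice were dosed orally, vehicle 0.5% aqueous tragacanth. At 2 h, forepaws were placed on a rod 4.5 cm high. Failure to remove the paws within 30 s in three successive trials was scored cataleptic. ED50 was the dose giving catalepsy in 50% of mice (Litchfield-Wilcoxon).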

Canis familiaris [6] = experiment: Inhibition of apomorphine induced emesis in dogs at 2 mg/kg of dose.; conditions: Canis lupus familiaris; outline: as §1
Mus musculus [7] = experiment: Antiexploratory activity (EXPL) of mice determined by an antimex activity meter, 50 mg/kg of dose was administered perorally; conditions: route oral; outline: as §3
Mus musculus [8] = experiment: The homovanillic acid (HVA)levels in mouse brain at 50 mg/kg of dose.
Outline: (§4)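 Male Std-ddY mice (20-25 g) dosed orally with compound in 0.5% aqueous tragacanth (solution or suspension). Brain homovanillic acid (HVA) determined by a published method. Brains from five mice per compound pooled for one determination.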

Rattus norvegicus = experiment: Inhibition of self stimulation response in rats when administered perorally.; conditions: po
Outline: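 Male Wistar HLA rats (300-400 g) with chronic electrodes implanted in the lateral posterior hypothalamus; only rats lever-pressing steadily at 50-100/min were used. Compound given po in 0.5% tragacanth. Self-stimulation counted for 10 min before and 2 h after dosing. ED50 is the dose giving ≥50% rate inhibition in 50% of rats (Litchfield-Wilcoxon).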

Mus musculus [9] = experiment: 3,4 -Dihydroxy phenylacetic acid (DOPAC) levels in mouse brain at 10 mg/kg dose.; outline: as §2
Mus musculus [10] = experiment: Antiexploratory activity (EXPL) of mice determined by an antimex activity meter, when administered perorally; conditions: po; outline: as §3
Mus musculus [11] = experiment: The homovanillic acid (HVA)levels in mouse brain at 10 mg/kg of dose.; outline: as §4
Mus musculus [12] = experiment: Inhibition of conditioned avoidance response in mice when administered perorally; conditions: po
Outline: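 One-way active avoidance in male Std-ddY mice in a dark/light two-compartment box. Mice trained to move to the lit side on a warning stimulus to escape floor shock; groups of 10 avoiding at >80% in 10 trials. Compound po in 0.5% tragacanth. ED50 is the dose halving avoidance rate (Litchfield-Wilcoxon).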

Mus musculus [13] = experiment: Antimaximal electroshock seizure (MES) activity in mice after peroral administration of 10 mg/kg of compound; 0/5; conditions: route oral
Mus musculus [14] = experiment: Antipentylene tetrazole activity was determined in mice when administered perorally; conditions: po
Outline: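 Groups of five male Std-ddY mice received compound orally in 0.5% tragacanth, then pentylenetetrazole 175 mg/kg ip. Blockade of the tonic extensor component scored as anticonvulsant. ED50 was the dose protecting 50% of animals (Litchfield-Wilcoxon).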

Mus musculus [15] = experiment: Antitremorine activity(TRM) of mice after peroral administration of 10 mg/kg of compound; No inhibition; conditions: route oral
Mus musculus [16] = experiment: Antimaximal electroshock seizure (MES) activity in mice after peroral administration of 100 mg/kg of compound; 4/5; conditions: route oral
Mus musculus [17] = experiment: Antiexploratory activity (EXPL) of mice determined by an antimex activity meter,100 mg/kg of dose was administered perorally; No inhibition
Mus musculus [18] = experiment: Antimaximal electroshock seizure activity was determined in mice when administered perorally; conditions: po
Mus musculus [19] = experiment: Antireserpine activity (RES) of mice after peroral administration of 100 mg/kg of compound; No inhibition; conditions: route oral
Mus musculus [20] = experiment: Antitremorine activity(TRM) of mice after peroral administration of 100 mg/kg of compound; conditions: route oral
Mus musculus [21] = experiment: Antimaximal electroshock seizure (MES) activity in mice after peroral administration of 100 mg/kg of compound; 0/5; conditions: route oral
Mus musculus [22] = experiment: Antitremorine activity(TRM) of mice after peroral administration of 100 mg/kg of compound; No inhibition; conditions: route oral
Mus musculus [23] = experiment: Antiexploratory activity (EXPL) of mice determined by an antimex activity meter, 100 mg/kg of dose was administered perorally; conditions: route oral
Mus musculus [24] = experiment: Antitreserpine activity(RES) of mice after peroral administration of 100 mg/kg of compound; Moderate inhibition (51-71%); conditions: route oral
Mus musculus [25] = experiment: Antiexploratory activity (EXPL) of mice determined by an antimex activity meter, 10 mg/kg of dose was administered perorally; No inhibition; conditions: route oral
Mus musculus [26] = experiment: Antiexploratory activity (EXPL) of mice determined by an antimex activity meter, 100 mg/kg of dose was administered perorally; Potent inhibition; conditions: route oral
Mus musculus [27] = experiment: Antitremorine activity(TRM) of mice after peroral administration of 100 mg/kg of compound; Moderate inhibition (51-71%); conditions: route oral
Mus musculus [28] = experiment: Antimaximal electroshock seizure (MES) activity in mice after peroral administration of 100 mg/kg of compound; 5/5; conditions: route oral
Mus musculus [29] = experiment: Antiexploratory activity (EXPL) of mice determined by an antimex activity meter,100 mg/kg of dose was administered perorally
Mus musculus [30] = experiment: Antiexploratory activity (EXPL) of mice determined by an antimex activity meter, 50 mg/kg of dose was administered perorally; No inhibition; conditions: route oral
Mus musculus [31] = experiment: Antireserpine activity (RES) of mice after peroral administration of 100 mg/kg of compound; Moderate inhibition (51-71%); conditions: route oral
Mus musculus [32] = experiment: Antitremorine activity(TRM) of mice after peroral administration of 50 mg/kg of compound; No inhibition; conditions: route oral

CN(C)CCCN1c2ccccc2Sc2ccc(Cl)cc21 [CHLORPROMAZINE]
ED50 (Canis familiaris [1]): 4.53 mg/kg
Control % at 50 mg/kg (Mus musculus [2]): 303%
inhibition in vivo at 10 mg/kg (Mus musculus [3]): 46.3%
ED50 (Mus musculus [4]): 24.9 mg/kg
ED50 (Mus musculus [5]): 7.81 mg/kg
inhibition in vivo at 2 mg/kg (Canis familiaris [6]): 22.2%
inhibition in vivo at 50 mg/kg (Mus musculus [7]): 90.1%
Control % at 50 mg/kg (Mus musculus [8]): 304%
ED50 (Rattus norvegicus): 6.68 mg/kg
Control % at 10 mg/kg (Mus musculus [9]): 232%
ED50 (Mus musculus [10]): 8.26 mg/kg
Control % at 10 mg/kg (Mus musculus [11]): 203%
ED50 (Mus musculus [12]): 5.59 mg/kg

CCN1CCN(C2=Nc3ccc(C)cc3CC=C2c2ccccc2)CC1.Cl.Cl
Activity (Mus musculus [13]): 0
ED50 (Mus musculus [14]): 32.3 mg/kg
inhibition in vivo at 10 mg/kg (Mus musculus [15]): < 30%
Activity (Mus musculus [16]): 4
Inhibition (Mus musculus [17]): <30%
ED50 (Mus musculus [18]): 70.2 mg/kg
inhibition in vivo at 100 mg/kg (Mus musculus [19]): < 30%
inhibition in vivo at 100 mg/kg (Mus musculus [20]): > 71%

Cl.Cl.OCCN1CCN(C2=Nc3ccc(F)cc3CC=C2c2ccccc2)CC1
ED50 (Mus musculus [14]): > 500 mg/kg
Activity (Mus musculus [21]): 0
inhibition in vivo at 100 mg/kg (Mus musculus [22]): < 30%
ED50 (Mus musculus [18]): > 500 mg/kg
inhibition in vivo at 100 mg/kg (Mus musculus [23]): > 71%
inhibition in vivo at 100 mg/kg (Mus musculus [19]): < 30%

COc1ccc2c(c1)CC=C(c1ccccc1)C(N1CCN(C)CC1)=N2.Cl.Cl
inhibition in vivo at 100 mg/kg (Mus musculus [24]): 51%
Activity (Mus musculus [13]): 0
inhibition in vivo at 10 mg/kg (Mus musculus [25]): < 30%
inhibition in vivo at 100 mg/kg (Mus musculus [26]): > 71%
Activity (Mus musculus [16]): 4
inhibition in vivo at 100 mg/kg (Mus musculus [27]): 51%

CCc1ccc2c(c1)CC=C(c1ccccc1)C(N1CCN(CCO)CC1)=N2.Cl.Cl
Activity (Mus musculus [28]): 5
Activity (Mus musculus [13]): 0
Inhibition (Mus musculus [29]): <30%
inhibition in vivo at 100 mg/kg (Mus musculus [27]): 51%
inhibition in vivo at 100 mg/kg (Mus musculus [19]): < 30%

CN1CCN(C2=Nc3ccccc3CC=C2c2cccc(Cl)c2)CC1.Cl.Cl
Activity (Mus musculus [21]): 0
inhibition in vivo at 50 mg/kg (Mus musculus [30]): < 30%
inhibition in vivo at 100 mg/kg (Mus musculus [31]): 51%

O=C(c1ccc(F)cc1)C1CCN(C2=Nc3ccccc3CC=C2c2ccc(Cl)cc2)CC1
Activity (Mus musculus [21]): 0
inhibition in vivo at 100 mg/kg (Mus musculus [19]): < 30%
inhibition in vivo at 50 mg/kg (Mus musculus [32]): < 30%
inhibition in vivo at 50 mg/kg (Mus musculus [30]): < 30%
